Reference: BindingDB's records for doi:10.1021/jm990049j (Dupont Pharmaceuticals, 2000)

Biological target: Integrin alpha-IIb/beta-3 (Homo sapiens, UniProt P08514+P05106)
Experiment: Inhibition of aggregation of human gel-purified platelets (GPIIbIIIa GPP)
Procedure, shortened: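 Human platelets from healthy-volunteer platelet-rich plasma were gel-purified on sepharose and used at 2×10^8 platelets/mL with 1 mM CaCl2 and 1 mg/mL fibrinogen. Aggregation was measured with or without compound at several concentrations and IC50 calculated. Values are single determinations.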

Chain of Integrin alpha-IIb/beta-3 (P05106 27-788 limits assumed): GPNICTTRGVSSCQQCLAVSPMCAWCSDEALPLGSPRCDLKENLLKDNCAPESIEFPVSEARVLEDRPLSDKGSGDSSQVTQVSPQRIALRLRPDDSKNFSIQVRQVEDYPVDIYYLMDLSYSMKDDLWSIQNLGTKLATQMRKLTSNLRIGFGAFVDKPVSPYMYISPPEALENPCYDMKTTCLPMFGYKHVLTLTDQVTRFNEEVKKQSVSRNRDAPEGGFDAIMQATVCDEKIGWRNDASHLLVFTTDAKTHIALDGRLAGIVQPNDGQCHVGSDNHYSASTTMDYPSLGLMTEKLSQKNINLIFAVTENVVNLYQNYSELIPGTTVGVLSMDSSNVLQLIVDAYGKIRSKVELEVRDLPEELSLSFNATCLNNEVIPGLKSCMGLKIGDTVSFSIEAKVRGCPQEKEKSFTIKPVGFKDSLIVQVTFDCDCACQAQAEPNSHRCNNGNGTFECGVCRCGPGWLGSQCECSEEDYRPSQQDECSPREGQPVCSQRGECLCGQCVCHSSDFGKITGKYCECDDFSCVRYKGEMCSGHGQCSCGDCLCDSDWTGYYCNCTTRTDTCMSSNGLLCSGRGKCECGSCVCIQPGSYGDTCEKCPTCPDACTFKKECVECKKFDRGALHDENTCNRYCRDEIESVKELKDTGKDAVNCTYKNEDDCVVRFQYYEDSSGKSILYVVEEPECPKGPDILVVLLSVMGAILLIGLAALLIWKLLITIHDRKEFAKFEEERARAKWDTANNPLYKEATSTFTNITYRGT
Chain of Integrin alpha-IIb/beta-3 (P08514 32-887 limits assumed): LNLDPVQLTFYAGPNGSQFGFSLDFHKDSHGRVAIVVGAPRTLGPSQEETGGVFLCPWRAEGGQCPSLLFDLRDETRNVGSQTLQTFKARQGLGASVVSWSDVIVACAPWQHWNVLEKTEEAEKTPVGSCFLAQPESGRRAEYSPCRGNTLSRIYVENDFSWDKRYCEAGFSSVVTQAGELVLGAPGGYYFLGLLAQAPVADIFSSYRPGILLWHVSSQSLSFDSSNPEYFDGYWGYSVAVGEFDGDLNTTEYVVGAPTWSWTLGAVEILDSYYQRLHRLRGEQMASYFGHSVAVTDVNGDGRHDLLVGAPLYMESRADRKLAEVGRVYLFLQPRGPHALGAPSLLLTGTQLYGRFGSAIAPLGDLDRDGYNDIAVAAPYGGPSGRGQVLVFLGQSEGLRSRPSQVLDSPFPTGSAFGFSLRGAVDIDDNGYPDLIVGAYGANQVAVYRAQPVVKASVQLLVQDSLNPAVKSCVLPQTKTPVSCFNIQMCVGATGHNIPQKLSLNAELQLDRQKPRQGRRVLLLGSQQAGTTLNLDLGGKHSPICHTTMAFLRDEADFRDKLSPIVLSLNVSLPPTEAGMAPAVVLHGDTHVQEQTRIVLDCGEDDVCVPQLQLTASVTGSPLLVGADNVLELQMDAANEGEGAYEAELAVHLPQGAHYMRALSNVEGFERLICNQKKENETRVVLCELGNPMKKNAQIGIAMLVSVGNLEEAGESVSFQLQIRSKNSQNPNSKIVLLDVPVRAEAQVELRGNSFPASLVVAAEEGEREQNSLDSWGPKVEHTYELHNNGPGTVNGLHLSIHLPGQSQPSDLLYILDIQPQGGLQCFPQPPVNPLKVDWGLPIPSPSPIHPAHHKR
Chain of Integrin alpha-IIb/beta-3 (P08514 891-1039 limits assumed): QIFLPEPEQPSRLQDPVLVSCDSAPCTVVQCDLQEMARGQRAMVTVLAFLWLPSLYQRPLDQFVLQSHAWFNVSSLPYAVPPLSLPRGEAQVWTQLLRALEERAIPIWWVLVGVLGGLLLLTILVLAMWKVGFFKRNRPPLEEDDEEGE

Structure (SMILES)	IC50
O=C(NC[C@H](NS(=O)(=O)c1cccc2ccccc12)C(=O)O)c1ccc2c(cnn2CCCNc2ncc[nH]2)c1 [3-({1-[3-(1H-Imidazol-2-ylamino)-propyl]-1H-indazole-5-carbonyl}-amino)-2-(naphthalene-1-sulfonylamino)-propionic acid]	39 nM
O=C(NC[C@H](NS(=O)(=O)Nc1ccccc1)C(=O)O)c1ccc2c(cnn2CCCNc2ccccn2)c1 [3-[1-[3-(N-Pyridin-2ylamino)propyl]indazol-5-ylcarbonylamino]-2(S)-(phenylaminosulfonylamino) propionic acid]	7800 nM
O=C(N[C@@H](CNC(=O)c1ccc2c(cnn2CCCNc2ccccn2)c1)C(=O)O)OCc1ccccc1 [2-Benzyloxycarbonylamino-3-({1-[3-(pyridin-2-ylamino)-propyl]-1H-indazole-5-carbonyl}-amino)-propionic acid]	> 10000 nM
CC(=O)Nc1ccc(S(=O)(=O)N[C@@H](CNC(=O)c2ccc3c(cnn3CCCNc3ncc[nH]3)c2)C(=O)O)cc1 [2-(4-Acetylamino-benzenesulfonylamino)-3-({1-[3-(1H-imidazol-2-ylamino)-propyl]-1H-indazole-5-carbonyl}-amino)-propionic acid]	400 nM
CCCCS(=O)(=O)N[C@@H](CNC(=O)c1ccc2c(cnn2CCCNc2ccccn2)c1)C(=O)O [2-(Butane-1-sulfonylamino)-3-({1-[3-(pyridin-2-ylamino)-propyl]-1H-indazole-5-carbonyl}-amino)-propionic acid]	9000 nM
O=C(NC[C@H](NS(=O)(=O)c1c(Cl)cccc1Cl)C(=O)O)c1ccc2c(cnn2CCCNc2ncc[nH]2)c1 [2-(2,6-Dichloro-benzenesulfonylamino)-3-({1-[3-(1H-imidazol-2-ylamino)-propyl]-1H-indazole-5-carbonyl}-amino)-propionic acid]	12 nM
Cc1cccc(C)c1S(=O)(=O)N[C@@H](CNC(=O)c1ccc2c(cnn2CCCNc2ncc[nH]2)c1)C(=O)O [2-(2,6-Dimethyl-benzenesulfonylamino)-3-({1-[3-(1H-imidazol-2-ylamino)-propyl]-1H-indazole-5-carbonyl}-amino)-propionic acid]	74 nM
O=C(NC[C@H](NS(=O)(=O)c1ccc(-c2ccccc2)cc1)C(=O)O)c1ccc2c(cnn2CCCNc2ncc[nH]2)c1 [2-(Biphenyl-4-sulfonylamino)-3-({1-[3-(1H-imidazol-2-ylamino)-propyl]-1H-indazole-5-carbonyl}-amino)-propionic acid]	130 nM
O=C(NC[C@H](NS(=O)(=O)c1ccc(C(F)(F)F)cc1)C(=O)O)c1ccc2c(cnn2CCCNc2ncc[nH]2)c1 [3-({1-[3-(1H-Imidazol-2-ylamino)-propyl]-1H-indazole-5-carbonyl}-amino)-2-(4-trifluoromethyl-benzenesulfonylamino)-propionic acid]	4400 nM
Cc1cc(-c2ccccc2)cc(C)c1S(=O)(=O)N[C@@H](CNC(=O)c1ccc2c(cnn2CCCNc2ncc[nH]2)c1)C(=O)O [2-(3,5-Dimethyl-biphenyl-4-sulfonylamino)-3-({1-[3-(1H-imidazol-2-ylamino)-propyl]-1H-indazole-5-carbonyl}-amino)-propionic acid]	74 nM
Cc1cc(C)c(S(=O)(=O)N[C@H](CNC(=O)c2ccc3c(cnn3CCCNc3ncc[nH]3)c2)C(=O)O)c(C)c1	5000 nM
O=C(NC[C@H](NS(=O)(=O)c1ccc2ccccc2c1)C(=O)O)c1ccc2c(cnn2CCCNc2ncc[nH]2)c1 [3-({1-[3-(1H-Imidazol-2-ylamino)-propyl]-1H-indazole-5-carbonyl}-amino)-2-(naphthalene-2-sulfonylamino)-propionic acid]	81 nM
Cc1cc(C)c(S(=O)(=O)N[C@@H](CNC(=O)c2ccc3c(cnn3CCC(=O)Nc3ncc[nH]3)c2)C(=O)O)c(C)c1 [3-({1-[2-(1H-Imidazol-2-ylcarbamoyl)-ethyl]-1H-indazole-5-carbonyl}-amino)-2-(2,4,6-trimethyl-benzenesulfonylamino)-propionic acid]	4000 nM
O=C(N[C@@H](CNC(=O)c1ccc2c(cnn2CCCNc2ncc[nH]2)c1)C(=O)O)OCc1ccccc1 [2-Benzyloxycarbonylamino-3-({1-[3-(1H-imidazol-2-ylamino)-propyl]-1H-indazole-5-carbonyl}-amino)-propionic acid]	1000 nM
Cc1cc(C)c(S(=O)(=O)N[C@@H](CNC(=O)c2ccc3c(cnn3CCCNC3=NCCCN3)c2)C(=O)O)c(C)c1 [3-({1-[3-(1,4,5,6-Tetrahydro-pyrimidin-2-ylamino)-propyl]-1H-indazole-5-carbonyl}-amino)-2-(2,4,6-trimethyl-benzenesulfonylamino)-propionic acid]	66 nM
COc1ccc(S(=O)(=O)N[C@@H](CNC(=O)c2ccc3c(cnn3CCCNc3ncc[nH]3)c2)C(=O)O)cc1 [3-({1-[3-(1H-Imidazol-2-ylamino)-propyl]-1H-indazole-5-carbonyl}-amino)-2-(4-methoxy-benzenesulfonylamino)-propionic acid]	410 nM
O=C(NC[C@H](NS(=O)(=O)c1ccccc1)C(=O)O)c1ccc2c(cnn2CCCNc2ccccn2)c1 [2-Benzenesulfonylamino-3-({1-[3-(pyridin-2-ylamino)-propyl]-1H-indazole-5-carbonyl}-amino)-propionic acid]	290 nM
Cc1cc(C)c(NS(=O)(=O)N[C@@H](CNC(=O)c2ccc3c(cnn3CCCNc3ccccn3)c2)C(=O)O)c(C)c1 [3-[1-[3-(N-Pyridin-2ylamino)propyl]indazol-5-ylcarbonylamino]-2(S)-(2,4,6-trimethylphenylaminosulfonylamino) propionic acid]	36000 nM
O=C(NC[C@H](NS(=O)(=O)NCc1ccccc1)C(=O)O)c1ccc2c(cnn2CCCNc2ccccn2)c1 [3-[1-[3-(N-Pyridin-2ylamino)propyl]indazol-5-ylcarbonylamino]-2(S)-(phenylmethylaminosulfonylamino) propionic acid]	8100 nM
Cc1cc(C)c(S(=O)(=O)N[C@@H](CNC(=O)c2ccc3c(cnn3CCCNC3=NCCN3)c2)C(=O)O)c(C)c1 [3-({1-[3-(4,5-Dihydro-1H-imidazol-2-ylamino)-propyl]-1H-indazole-5-carbonyl}-amino)-2-(2,4,6-trimethyl-benzenesulfonylamino)-propionic acid]	57 nM
CC(C)(C)c1ccc(S(=O)(=O)N[C@@H](CNC(=O)c2ccc3c(cnn3CCCNc3ncc[nH]3)c2)C(=O)O)cc1 [2-(4-tert-Butyl-benzenesulfonylamino)-3-({1-[3-(1H-imidazol-2-ylamino)-propyl]-1H-indazole-5-carbonyl}-amino)-propionic acid]	2000 nM
O=C(NC[C@H](NS(=O)(=O)c1ccccc1)C(=O)O)c1ccc2c(cnn2CCCNc2ncc[nH]2)c1 [2-Benzenesulfonylamino-3-({1-[3-(1H-imidazol-2-ylamino)-propyl]-1H-indazole-5-carbonyl}-amino)-propionic acid]	34 nM
Cc1cc(C)c(S(=O)(=O)N[C@@H](CNC(=O)c2ccc3c(cnn3CCCNc3ccccn3)c2)C(=O)O)c(C)c1 [3-({1-[3-(Pyridin-2-ylamino)-propyl]-1H-indazole-5-carbonyl}-amino)-2-(2,4,6-trimethyl-benzenesulfonylamino)-propionic acid]	220 nM
CC(C)COC(=O)N[C@@H](CNC(=O)c1ccc2c(cnn2CCCNc2ccccn2)c1)C(=O)O [2-Isobutoxycarbonylamino-3-({1-[3-(pyridin-2-ylamino)-propyl]-1H-indazole-5-carbonyl}-amino)-propionic acid]	25000 nM
Cc1ccc(S(=O)(=O)N[C@@H](CNC(=O)c2ccc3c(cnn3CCCNc3ncc[nH]3)c2)C(=O)O)cc1 [3-({1-[3-(1H-Imidazol-2-ylamino)-propyl]-1H-indazole-5-carbonyl}-amino)-2-(toluene-4-sulfonylamino)-propionic acid]	83 nM
Cc1cc(C)c(S(=O)(=O)N[C@@H](CNC(=O)c2ccc3c(cnn3CCCNc3ncc[nH]3)c2)C(=O)O)c(C)c1 [3-({1-[3-(1H-Imidazol-2-ylamino)-propyl]-1H-indazole-5-carbonyl}-amino)-2-(2,4,6-trimethyl-benzenesulfonylamino)-propionic acid]	21 nM
Cc1cc(C)c(S(=O)(=O)N[C@@H](CC(=O)Nc2ccc3c(cnn3CCCNc3ccccn3)c2)C(=O)O)c(C)c1 [N-{1-[3-(Pyridin-2-ylamino)-propyl]-1H-indazol-5-yl}-2-(2,4,6-trimethyl-benzenesulfonylamino)-succinamic acid]	41000 nM
O=C(NC[C@H](NS(=O)(=O)c1ccc(Cl)c(Cl)c1)C(=O)O)c1ccc2c(cnn2CCCNc2ncc[nH]2)c1 [2-(3,4-Dichloro-benzenesulfonylamino)-3-({1-[3-(1H-imidazol-2-ylamino)-propyl]-1H-indazole-5-carbonyl}-amino)-propionic acid]	790 nM
O=C(NC[C@H](NS(=O)(=O)c1ccc(Cl)cc1)C(=O)O)c1ccc2c(cnn2CCCNc2ncc[nH]2)c1 [2-(4-Chloro-benzenesulfonylamino)-3-({1-[3-(1H-imidazol-2-ylamino)-propyl]-1H-indazole-5-carbonyl}-amino)-propionic acid]	260 nM
